Measurements as given in ChEMBL document CHEMBL1122142, “Synthesis and antiinflammatory activity of hexahydrothiopyrano[4,3-c]pyrazoles and related analogues” (J Med Chem, 1982).

Experiments:
Cavia porcellus [1] = experiment: The compound was evaluated for the delayed hypersensitivity skin reaction (DHSR) activity after subcutaneous administration; 12/21
Mus musculus [2] = experiment: Mouse active Arthus (MAA) reaction activity was determined for an ip dose of 150 mg/kg in mouse; 31-40%; format: functional; settings: route intraperitoneal
Mus musculus [3] = experiment: The compound was evaluated for the mouse active Arthus (MAA) reaction activity for peroral screening dose of 150 mg/kg in mouse; format: functional; settings: route oral
Cavia porcellus [4] = experiment: Tested in delayed hypersensitivity skin reaction (DHSR) after subcutaneous administration, activity reported as percent inhibition of erythema/induration of lesion; 19/23; format: functional
Mus musculus [5] = experiment: The compound was evaluated for the mouse active Arthus (MAA) reaction activity for an ip screening dose of 75 mg/kg in mouse; format: functional; settings: route intraperitoneal
How it was run: (§1)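 CD-1 mice were sensitized ip with a 1:1 Freund's complete adjuvant emulsion containing BSA in saline, 5 weeks before challenge. Compound was suspended in 1% Na CMC in pyrogen-free saline and given as one ip or oral dose 1 h before skin challenge with BSA. Screening doses were 150 mg/kg ip and 300 mg/kg po, with some at 75 or 50 mg/kg ip. Lesions were excised 3.5 h after challenge and weighed against controls.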

Cavia porcellus [6] = experiment: Tested in delayed hypersensitivity skin reaction (DHSR) after subcutaneous administration, activity reported as percent inhibition of erythema/induration of lesion; 9/30; format: functional
How it was run: (§2)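 Male Hartley guinea pigs were sensitized with Mycobacterium tuberculosis in Freund's incomplete adjuvant, injected into each hind footpad and subcutaneously at the neck. After 3 weeks, 1.2 μg PPD was given intradermally. Compound in sesame oil was given sc, 3 animals per group, 30 min before and 5 h after PPD; screening dose 50 mg/kg.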

Mus musculus [7] = experiment: Inhibition of Mouse active Arthus (MAA) reaction activity was determined for an ip dose of 150 mg/kg in mouse; 21-30%; format: functional; settings: route intraperitoneal
Mus musculus [8] = experiment: Inhibition of Mouse active Arthus (MAA) reaction activity was determined for peroral dose of 300 mg/kg in mouse; 21-30%; format: functional; settings: route oral
Cavia porcellus [9] = experiment: Tested in delayed hypersensitivity skin reaction (DHSR) after subcutaneous administration, activity reported as percent inhibition of erythema/induration of lesion; 3/10; format: functional
How it was run: as §2

Mus musculus [10] = experiment: Inhibition of Mouse Active Arthus reaction following 150 mg/Kg i.p.; 41-60% inhibition.; format: functional; settings: for inhibition in vivo at 150 mg/kg: Mus musculus, ip
Cavia porcellus [11] = experiment: The compound was evaluated for the delayed hypersensitivity skin reaction (DHSR) activity after subcutaneous administration; 1/0
Cavia porcellus [12] = experiment: Tested in delayed hypersensitivity skin reaction (DHSR) after subcutaneous administration, activity reported as percent inhibition of erythema/induration of lesion; 8/11; format: functional
How it was run: as §2

Cavia porcellus [13] = experiment: Tested in delayed hypersensitivity skin reaction (DHSR) after subcutaneous administration, activity reported as percent inhibition of erythema/induration of lesion; 21/6; format: functional
Rattus norvegicus [14] = experiment: Adjuvant-induced arthritis was determined for a dose of 150 mg/kg administered orally; 17/0; format: functional; settings: po
How it was run: (§3)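 Male Lewis rats; day 0, 0.50 mg desiccated Mycobacterium butyricum in 0.10 mL light mineral oil into left plantar paw. Compound dissolved or suspended in 1% CMC, dosed daily for 21 days starting the day before adjuvant. On day 21, injected and noninjected hind paws weighed. Values are percent inhibition, local (injected paw)/systemic (noninjected paw).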

Rattus norvegicus [15] = experiment: Adjuvant-induced arthritis was determined for a dose of 75 mg/kg intraperitoneal administration; 28/78; format: functional; settings: ip
How it was run: as §3

[16] = Acute toxicity as LD50 value was determined in mice administered intraperitoneally; format: organism-based; settings: mouse, in vivo, ip
Rattus norvegicus [17] = experiment: Carrageenan-induced edema was determined after intraperitoneal administration; format: functional; settings: ip, read-out: ID50 (the source's name)
How it was run: (§4)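 Adult male Sprague-Dawley (CD) rats, 160–200 g. Single dose in 1% CMC given 2 h before footpad injection of 0.05 mL 1% carrageenin in pyrogen-free saline. Paws removed and weighed at 3 h, with the contralateral paw as control. ID50 is the dose giving 50% edema inhibition.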

Rattus norvegicus [18] = experiment: Adjuvant-induced arthritis was determined for a dose of 75 mg/kg oral administration; 1/0; format: functional
How it was run: as §3

Cavia porcellus [19] = experiment: Tested in delayed hypersensitivity skin reaction (DHSR) after subcutaneous administration, activity reported as percent inhibition of erythema/induration of lesion; 13/52; format: functional
Mus musculus [20] = experiment: The compound was evaluated for the mouse active Arthus (MAA) reaction activity expressed as inhibitory dose after oral administration; format: functional; settings: read-out: ID50 (the source's name)
How it was run: as §1

[21] = Acute toxicity as LD50 value was determined in mice administered orally; format: organism-based; settings: mouse, in vivo, po
Rattus norvegicus [22] = experiment: Adjuvant-induced arthritis was determined for a dose of 150 mg/kg administered intraperitoneally; 16/72; format: functional; settings: ip, route intraperitoneal
How it was run: as §3

[23] = Therapeutic ratio was determined for intraperitoneal administration; format: ADME; settings: ip; read-out: TR
Rattus norvegicus [24] = experiment: Carrageenan-induced edema was determined after oral administration; format: functional; settings: read-out: ID50 (the source's name)
How it was run: as §4

Mus musculus [25] = experiment: The compound was evaluated for the mouse active Arthus (MAA) reaction activity expressed as inhibitory dose after ip administration; format: functional; settings: read-out: ID50 (the source's name)
How it was run: as §1

Cavia porcellus [26] = experiment: Tested in delayed hypersensitivity skin reaction (DHSR) after subcutaneous administration, activity reported as percent inhibition of erythema/induration of lesion; 10/0; format: functional
Mus musculus [27] = experiment: The compound was evaluated for the mouse active Arthus (MAA) reaction activity for an ip screening dose of 75 mg/kg; 21-30%; format: functional; settings: route intraperitoneal
How it was run: as §1

Cavia porcellus [28] = experiment: Tested in delayed hypersensitivity skin reaction (DHSR) after subcutaneous administration, activity reported as percent inhibition of erythema/induration of lesion; 14/25; format: functional
Cavia porcellus [29] = experiment: Tested in delayed hypersensitivity skin reaction (DHSR) after subcutaneous administration, activity reported as percent inhibition of erythema/induration of lesion; 17/49; format: functional
Mus musculus [30] = experiment: Mouse active Arthus (MAA) reaction activity was determined for an peroral dose of 300 mg/kg in mouse; format: functional; settings: route oral
Cavia porcellus [31] = experiment: Tested in delayed hypersensitivity skin reaction (DHSR) after subcutaneous administration, activity reported as percent inhibition of erythema/induration of lesion; 7/17; format: functional
How it was run: as §2

Cavia porcellus [32] = experiment: Tested in delayed hypersensitivity skin reaction (DHSR) after subcutaneous administration, activity reported as percent inhibition of erythema/induration of lesion; 8/21; format: functional
How it was run: as §2

Cavia porcellus [33] = experiment: The compound was evaluated for the delayed hypersensitivity skin reaction (DHSR) activity after subcutaneous administration; 14/36
Mus musculus [34] = experiment: Inhibition of Mouse active Arthus (MAA) reaction activity was determined for peroral dose of 150 mg/kg in mouse; 21-30%; format: functional; settings: route oral
Cavia porcellus [35] = experiment: Tested in delayed hypersensitivity skin reaction (DHSR) after subcutaneous administration, activity reported as percent inhibition of erythema/induration of lesion; 3/4; format: functional
How it was run: as §2

Compound `CCCN1N=C2/C(=C/c3cccc(C(F)(F)F)c3)CSCC2C1c1cccc(C(F)(F)F)c1` (centres undefined) has an Activity (Cavia porcellus [1]) of 12 and an inhibition in vivo at 150 mg/kg (Mus musculus [2]) of 31%.

In the case of `Cc1ccc(/C=C2\CS(=O)(=O)Cc3c(-c4ccc(C)cc4)nn(CC(F)(F)F)c32)cc1`, the inhibition in vivo at 150 mg/kg (Mus musculus [3]) is reported as less than 20%, the Activity (Cavia porcellus [4]) is reported as 19 and the inhibition in vivo at 75 mg/kg (Mus musculus [5]) is reported as greater than 60%.

For `CCCN1N=C2/C(=C/c3ccccc3)COCC2C1c1ccccc1` (centres undefined), the Activity (Cavia porcellus [6]) was 9 and the inhibition in vivo at 150 mg/kg (Mus musculus [7]) was 21%.

`CCCN1N=C2/C(=C/c3ccccc3)CS(=O)(=O)CC2C1c1ccccc1` (centres undefined) showed an inhibition in vivo at 300 mg/kg (Mus musculus [8]) of 21%, an Activity (Cavia porcellus [9]) of 3 and an inhibition in vivo at 150 mg/kg (Mus musculus [10]) of 41%.

`CCCN1N=C2/C(=C/c3ccccc3)CSCC2C1c1ccccc1` (centres undefined) showed an Activity (Cavia porcellus [11]) of 1 and an inhibition in vivo at 150 mg/kg (Mus musculus [7]) of 21%.

Work on `CCCN1N=C2/C(=C/c3cccc(C(F)(F)F)c3)CS(=O)(=O)CC2C1c1cccc(C(F)(F)F)c1` (centres undefined) yielded an Activity (Cavia porcellus [12]) of 8 and an inhibition in vivo at 150 mg/kg (Mus musculus [10]) of 41%.

Work on `CN1CCN(CCCN2N=C3/C(=C/c4ccccc4)CSCC3C2c2ccccc2)CC1.O=C(O)/C=C\C(=O)O` (centres undefined) yielded an Inhibition (Cavia porcellus [13]) of 21% and an Inhibition (Mus musculus [10]) of 41%.

`CCCN1N=C2/C(=C/c3ccc(C)cc3)CS(=O)(=O)CC2C1c1ccc(C)cc1` (centres undefined) showed an inhibition in vivo at 150 mg/kg (Rattus norvegicus [14]) of 17%, an inhibition in vivo at 75 mg/kg (Rattus norvegicus [15]) of 28% and an LD50 [16] of 3400 mg/kg. For the same compound, the ED50 (Rattus norvegicus [17]) was 84 mg/kg, the inhibition in vivo at 75 mg/kg (Rattus norvegicus [18]) was 1% and the Activity (Cavia porcellus [19]) was 13. The ED50 (Mus musculus [20]) was greater than 600 mg/kg, the LD50 [21] was greater than 4000 mg/kg and the inhibition in vivo at 150 mg/kg (Mus musculus [10]) was 41%. For the same compound, the inhibition in vivo at 150 mg/kg (Rattus norvegicus [22]) was 16%, the selectivity ratio [23] was 24 and the ED50 (Rattus norvegicus [24]) was 250 mg/kg. For the same compound, the ED50 (Mus musculus [25]) was 140 mg/kg.

`Cc1ccc(/C=C2\CS(=O)(=O)CC3C2=NN(CCc2ccccc2)C3c2ccc(C)cc2)cc1` (centres undefined) showed an Activity (Cavia porcellus [26]) of 10.

With `CCCn1nc(-c2ccc(C)cc2)c2c1/C(=C/c1ccc(C)cc1)CS(=O)(=O)C2` the inhibition in vivo at 75 mg/kg (Mus musculus [27]) was 21% and the Activity (Cavia porcellus [28]) was 14.

Compound `CCCN1N=C2/C(=C/c3ccc(OC)cc3)CS(=O)(=O)CC2C1c1ccc(OC)cc1` (centres undefined) has an Activity (Cavia porcellus [29]) of 17, an inhibition in vivo at 300 mg/kg (Mus musculus [30]) of less than 20% and an inhibition in vivo at 150 mg/kg (Mus musculus [2]) of 31%.

Work on `CCCN1N=C2/C(=C/c3ccccc3C)CS(=O)(=O)CC2C1c1ccccc1C` (centres undefined) yielded an Activity (Cavia porcellus [31]) of 7 and an inhibition in vivo at 150 mg/kg (Mus musculus [7]) of 21%.

Work on `CC(=O)N1N=C2/C(=C/c3ccccc3)CS(=O)(=O)CC2C1c1ccccc1` (centres undefined) yielded an Activity (Cavia porcellus [32]) of 8 and an inhibition in vivo at 150 mg/kg (Mus musculus [10]) of 41%.

Work on `CCCN1N=C2/C(=C/c3ccc(Cl)cc3)CSCC2C1c1ccc(Cl)cc1` (centres undefined) yielded an Activity (Cavia porcellus [33]) of 14, an inhibition in vivo at 150 mg/kg (Mus musculus [7]) of 21% and an inhibition in vivo at 150 mg/kg (Mus musculus [34]) of 21%.

Compound `O=S1(=O)C/C(=C\c2ccccc2)C2=NNC(c3ccccc3)C2C1` (centres undefined) has an Activity (Cavia porcellus [35]) of 3 and an inhibition in vivo at 150 mg/kg (Mus musculus [10]) of 41%.
